Bioassay records as filed in PubChem.
The list is not random: actives were taken first. Their share in the collection is about 0.99%.
Tn7 DDE FP – inhibitors of Tn7 peptide binding to fibrin DD(E), primary screen, biochemical, fluorescence polarization, human fibrin, Tn7 probe; Fibrinogen beta chain (Homo sapiens), P02675; 0.13% of 370,000 active; AID 720508, 2013; FP displacement of FITC-Tn7 peptide from fibrin DD(E); 0% = median of compound wells per plate; inhibition, % at 8.3 µM;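 active = inhibition above the mean of compounds falling within the control limits plus 3 SD of them, cut at about 14% in these data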;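 also: 0% = plate median of compound wells and 100% = 10 µM Aha-Tn7 peptide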
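Assay system: Human fibrin DD(E) protein | Medium: Tris buffer with calcium and detergent, pH 7.8 | Reagent: 0.1 µM fluorescent Tn7 | Compound dosing: Single point at 8.3 µM | Times: 10 min preincubation, 3 h with tracer, room temperature | Detection: Fluorescence polarization of the labelled Tn7 tracer | Controls: Aha-Tn7 high control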
Insulin prom up – insulin promoter activators in MIN6 cells, imaging, high-content screening, mouse beta cells | MIN6 insulin promoter-GFP reporter; active compounds read high | z-score at 5 µM | 0.3% of 190,000 active | AID 1625, 2009;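 active = z-score above 3 at 5 µM with at least 500 cells counted in the well; inconclusive = wells under 500 cells, flagged as cytotoxic or low count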
DDE Tn6 FP inh – inhibitors of Tn6 peptide binding to fibrin DD(E), primary screen, biochemical, fluorescence polarization, human fibrin, Tn6 probe | Fibrin DD(E) TRITC-Tn6 fluorescence polarization displacement | inhibition, % at 8.3 µM | 0.21% of 370,000 active | AID 720509, 2013;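 active = inhibition above a per-campaign cutoff: mean of compounds within control limits plus 3 SD, cut at about 15% in these data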;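 also: 0% = median of all compound wells on the plate and 100% = blocking peptide control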
ABCG2 inh – ABCG2 efflux pump inhibitors, primary screen, multiplex with ABCB1, IgMXP3 cells, flow cytometry; Broad substrate specificity ATP-binding cassette transporter ABCG2 (Homo sapiens), Q9UNQ0; JC-1 efflux; inhibition, % at 6.6 µM; 0.1% of 190,000 active; AID 1325, 2008;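 active = inhibition above 80%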;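 also: 0% = DMSO and 100% = nicardipine control wells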
Target sequence (Q9UNQ0 whole entry, looked up): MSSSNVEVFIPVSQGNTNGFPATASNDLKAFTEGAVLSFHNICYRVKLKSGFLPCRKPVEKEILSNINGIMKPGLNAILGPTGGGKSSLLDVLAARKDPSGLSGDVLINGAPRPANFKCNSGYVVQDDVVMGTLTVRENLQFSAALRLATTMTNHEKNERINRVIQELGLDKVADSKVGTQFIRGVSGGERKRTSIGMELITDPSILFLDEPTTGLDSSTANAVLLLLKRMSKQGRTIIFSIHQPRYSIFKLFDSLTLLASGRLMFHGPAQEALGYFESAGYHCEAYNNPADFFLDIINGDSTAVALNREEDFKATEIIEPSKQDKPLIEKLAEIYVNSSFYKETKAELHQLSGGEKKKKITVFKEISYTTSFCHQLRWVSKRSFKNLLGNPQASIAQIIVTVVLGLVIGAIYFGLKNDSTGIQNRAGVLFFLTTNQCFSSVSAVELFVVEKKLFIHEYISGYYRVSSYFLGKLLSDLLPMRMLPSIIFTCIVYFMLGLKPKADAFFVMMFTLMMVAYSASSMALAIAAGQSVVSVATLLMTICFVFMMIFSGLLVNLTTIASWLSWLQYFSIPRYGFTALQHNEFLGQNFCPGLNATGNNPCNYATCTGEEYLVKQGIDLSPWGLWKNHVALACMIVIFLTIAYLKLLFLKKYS
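Test system: IgMXP3 (ABCG2) plus far-red-tagged CCRF-Adr (ABCB1) cells / Amount: 3 million cells/mL in well / Reagent: JC-1 transporter substrate / Timing: 10 min compound exposure, 25 °C / Signal: flow cytometry, 530 nm JC-1 signal / Read-out: percent efflux inhibition, scaled nicardipine 100% to DMSO 0% / Benchmarks: nicardipine as high control, DMSO as low control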
GRK2 aptamer HTS – compounds blocking aptamer binding on GRK2 – biochemical, human GRK2, bead flow cytometry, HTS, primary screen. Beta-adrenergic receptor kinase 1 (Homo sapiens), P25098. FAM-aptamer displacement from GRK2. inhibition of aptamer binding, % at 10 µM. 0.59% of 330,000 active. AID 488847, 2010;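 active = inhibition of aptamer binding above 40%, roughly 3 SD of noise, on plates passing a quality check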;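 also: median bead fluorescence of bound FAM aptamer so fluorescent compounds give negative values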
ABCB1 block – ABCB1 efflux pump inhibitors, primary screen, cell-based, multiplex, flow cytometry, ABCG2 counter-screen | CCRF-Adr cells, JC-1 efflux | ATP-dependent translocase ABCB1 (Homo sapiens), P08183 | 0.067% of 190,000 active | AID 1326, 2008 | inhibition, % at 6.6 µM; in the data active = inhibition above about 40%;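 also: 0% = vehicle and 100% = reference inhibitor; higher value means more JC-1 retained so stronger ABCB1 efflux block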
ABCB1 single pt – ABCB1 efflux pump inhibitors, confirmation, cell-based, single point, ABCG2 counter-screen. shares compounds with ABCG2 inh. CCRF-Adr cells, JC-1 efflux, flow cytometry. inhibition, % at 6.6 µM. 7% of 270 active. AID 1451, 2008;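 active = inhibition of pump activity above 50%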;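 also: 0% = DMSO and 100% = nicardipine full pump inhibition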
ABCG2 confirm – ABCG2 efflux pump inhibitors, confirmation, single point, IgMXP3 cells, ABCB1 counter-screen paired | shares compounds with ABCG2 inh | JC-1 efflux, flow cytometry | inhibition, % at 6.6 µM | 6% of 270 active | AID 1453, 2008;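 active = inhibition above 50%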;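 also: 0% = DMSO wells and 100% = nicardipine pump inhibitor wells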
IgMXP3 fluor – compound autofluorescence in ABCG2-expressing IgMXP3 cells, confirmation, artefact control for ABC transporter inhibitor project, cell-based, 488/530 nm, flow cytometry; shares compounds with ABCG2 inh; compound autofluorescence 488/530 nm; active compounds read high; fluorescence at 6.6 µM; 30% of 270 active; AID 1480, 2009;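 active = fluorescence in ABCG2-expressing cells above the plate's control-well mean plus 3 SD, cut at about 15 in these data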;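 also: median cell fluorescence with compound minus that of DMSO-treated control cells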
CCRF autofluor – compound autofluorescence in ABCB1-expressing CCRF-Adr cells, confirmation, artefact control for ABC transporter inhibitor project, cell-based, 488/530 nm, flow cytometry | shares compounds with ABCG2 inh | compound autofluorescence 488/530 nm; active compounds read high | fluorescence at 6.6 µM | 30% of 270 active;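 active = fluorescence beyond the plate control mean plus 3 SD, with a fluorescence-to-maximum score over 2, cut at about 25 in these data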
Numbers without * were called inactive; ? = inconclusive; . = no result given; + = active, no number.

SMILES	Tn7 DDE FP	Insulin prom up	DDE Tn6 FP inh	ABCG2 inh	GRK2 aptamer HTS	ABCB1 block	others
COc1ccc(C2c3ccccc3NC3C2C(=O)N(Cc2ccc(OC)cc2OC)[C@H]3Cc2ccccc2)cc1 (some centres undefined)	-4	.	-1	.	.	.
Cc1cccc(NC(=O)c2cccc(C(=O)Nc3cccc(C)n3)c2)n1	4	.	-8	.	0	.
CCCCCCOc1ccc(N2C(=O)CC(N3CCN(C(=O)c4ccco4)CC3)C2=O)cc1 (centres undefined)	9	0.58	-2	1	1	1
CCCCCCCCSC1=CC(=O)C(OC)=C(OC)C1=O	4	.	-10	.	.	.
CCOC(=O)c1sc(NN=C(C(=O)OC)C(=O)OC)c(C(=O)OCC)c1C	-2	-0.07	2	126*	2	0	ABCB1 single pt=2;ABCG2 confirm=26;IgMXP3 fluor=-1.3;CCRF autofluor=-1.2
N#C/C(=C/c1ccc(-c2cc(C(=O)O)cc(C(=O)O)c2)o1)c1nc2ccccc2s1	.	3*	.	-5	4	-2
COC(=O)c1cc(NC(=O)c2ccccc2)c(=O)oc1/C=C/Nc1ccc(Oc2ccccc2)cc1	-13	.	4	116*	.	127*	ABCB1 single pt=91*;ABCG2 confirm=-34;IgMXP3 fluor=207*;CCRF autofluor=339*
COc1cc(CC(=O)OCC(=O)Nc2cc([N+](=O)[O-])ccc2Cl)cc(OC)c1OC	2	0.71	-8	81*	5	3	ABCB1 single pt=3;ABCG2 confirm=41;IgMXP3 fluor=21*;CCRF autofluor=-1.6
Cc1cc(-c2sccc2Br)nc(-n2cccc2)n1	1	-0.48	2	92*	.	1	ABCB1 single pt=1;ABCG2 confirm=33;IgMXP3 fluor=-1.9;CCRF autofluor=-4.7
Cc1ccc(C(=O)C2CCN(CC(=O)N3CC(C)CC(C)C3)CC2)cc1 (centres undefined)	5	.	6	.	.	.
Cc1cc2cc(CNC(=O)c3cccc([N+](=O)[O-])c3)ccc2[nH]1	1	1.4	-2	6	3	0
COc1ccc(CCNC(=O)COC(=O)/C=C/c2ccc(OC)c(OC)c2)cc1	-1	0.06	7	89*	0	0	ABCB1 single pt=1;ABCG2 confirm=56*;IgMXP3 fluor=-2.1;CCRF autofluor=-3.8
C[C@H]1[C@@H](NC(=O)c2ccc(Cl)cc2)CC[C@@]23CCCN2C(=O)CCC[C@@H]13	3	.	-2	.	.	.
COc1ccc(/C=N/NC(=O)c2ccccc2F)cc1CN1CCN(c2ccc(F)cc2)CC1	-3	-0.28	4	24	0	52*	ABCB1 single pt=31;ABCG2 confirm=7;IgMXP3 fluor=0.36;CCRF autofluor=-2.3
CC(NC(=O)COC(=O)Cc1ccsc1)C1CC2CCC1C2 (centres undefined)	2	0.18	-1	132*	2	35	ABCB1 single pt=7;ABCG2 confirm=4;IgMXP3 fluor=-2.1;CCRF autofluor=-4.7
CC(C)CCNC(=O)NC(=O)CSc1nnc(COc2ccccc2Cl)o1	-6	-0.81	0	9	17	2
Cc1ccc(OCc2nnc(SCC(=O)Nc3ccc(S(N)(=O)=O)cc3)n2-c2ccc(Cl)cc2)cc1	-5	.	-2	.	.	.
Cc1ccc(N=Cc2c(O)n(-c3nccs3)c(=O)c3ccccc23)cc1	1	0.74	5	73	0	41*	ABCB1 single pt=5;ABCG2 confirm=37;IgMXP3 fluor=-0.29;CCRF autofluor=8.8
COCCN1CN(S(=O)(=O)c2ccccc2)c2nc3ccccc3nc21	1	3.1*	6	4	0	3
N=c1oc2c3c4c(cc2cc1C(=O)Nc1ccccc1)CCCN4CCC3	.	.	.	+	0	131*	ABCB1 single pt=-14;ABCG2 confirm=-78;IgMXP3 fluor=625*;CCRF autofluor=666*
CC(=O)c1cccc(NC(=O)C2CCCCC2)c1	-8	1.2	-2	10	0	1
O=C1NC(CCc2ccccc2)C(=O)N1Cc1cccc2ccccc12 (centres undefined)	3	0.2	11	159*	4	90*	ABCB1 single pt=0;ABCG2 confirm=-1;IgMXP3 fluor=-0.29;CCRF autofluor=-2.7
O=C(Oc1ccc([N+](=O)[O-])cc1)O[C@H]1CC[C@@]23CCCN2C(=O)CCC[C@H]3C1	-8	.	0	.	.	.
COc1ccc(-c2nn(-c3ccccc3)cc2/C=C/C(=O)N2CCN(c3ccccn3)CC2)cc1	2	-1.2	-4	33	0	48*	ABCB1 single pt=33;ABCG2 confirm=22;IgMXP3 fluor=18*;CCRF autofluor=4.3
CC(=O)Nc1ccc(NC2=Nc3ccccc3N3C2=Nc2c(c(C)nn2-c2ccccc2)C3c2ccccc2)cc1 (centres undefined)	-11	-0.56	0	0	7	1
SMILES	Tn7 DDE FP	Insulin prom up	DDE Tn6 FP inh	ABCG2 inh	GRK2 aptamer HTS	ABCB1 block	others
O=S(=O)(c1ccc(Cl)cc1)N1CCN=C1SCc1ccc(Cl)c(Cl)c1	-1	-0.45	10	86*	0	-1	ABCB1 single pt=-7;ABCG2 confirm=0;IgMXP3 fluor=-1.3;CCRF autofluor=16
CCCCCCC12Cc3cc(OC)c(OC)cc3C(O1)C1=C(O2)C(C)(C)CCC1=O (centres undefined)	0	.	-3	.	.	.
CCCCOC(=O)Nc1ccc(C(=O)OCCC)cc1	2	-0.94	7	73	0	1	ABCB1 single pt=0;ABCG2 confirm=29;IgMXP3 fluor=5.2;CCRF autofluor=19
COc1cc2cc(CCOC(=O)CCCC(=O)O)oc(=O)c2cc1OC	-3	.	2	.	2	.
O=C(COCc1ccccc1)NC1CCCCN(Cc2ccc(Cl)cc2)C1=O (centres undefined)	0	.	3	.	.	.
CCCCCCc1cc2cc(-c3nnc(-c4ccccc4O)o3)c(=O)oc2cc1O	-6	7.5*	1	79	4	48*	ABCB1 single pt=15;ABCG2 confirm=11;IgMXP3 fluor=116*;CCRF autofluor=111*
CCOc1ccc2nc(N/C(N)=N/C(=S)Nc3ccc(C)c(C)c3)nc(C)c2c1	1	-0.37	-1	-4	94*	-1
Cc1ccc(C(=O)NCC(=O)OCc2nc3sc(C)c(C)c3c(=O)[nH]2)cc1	2	.	0	.	.	.
CN(C)c1ccc(P(=O)(Nc2cccc(C(F)(F)F)c2)N2CCOCC2)c(NC(=O)c2cccs2)c1 (centres undefined)	2	-0.5	1	19	0	51*	ABCB1 single pt=75*;ABCG2 confirm=26;IgMXP3 fluor=-2.2;CCRF autofluor=-4.6
S=c1[nH]nc(-c2ccc3ccccc3n2)n1-c1ccc2ncccc2c1	-5	-0.46	-9	64	0	0	ABCB1 single pt=6;ABCG2 confirm=11;IgMXP3 fluor=32*;CCRF autofluor=20
CCOC(=O)[C@@]12CCC3=C1N(CCC3)C(=O)[C@H](CC(=O)NCc1ccc(C)o1)C2	0	.	4	.	.	.
CCc1ccc(NC(=O)C2CC=CCC2C(=O)O)cc1 (centres undefined)	1	0.31	-5	0	7	0
